The target of experiment [1] is T1, Histamine H2 receptor (Homo sapiens, UniProt P25021). As to the kind of experiment: Binding affinity against human H2 receptor by the displacement of [125I]iodoaminopotentidine, bound to membranes of CHO cells. The format is cell membranes. (In general: Displacement assays read how much labelled ligand stays bound in the presence of the test substance.)
The target of experiment [2] is T2, Histamine H3 receptor (Cavia porcellus, UniProt Q9JI35). As to the kind of experiment: Tested in vitro for antagonist activity against H3 receptor of guinea pig jejunum. The settings on record: read-out: pA2 (converted). The class given is functional, tissue-based. In outline: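 Isolated guinea pig jejunum segments were electrically stimulated, giving twitches from endogenous acetylcholine release. Antagonism was tested against cumulative (R)-α-methylhistamine concentration–response curves, using at least three antagonist concentrations. pA2 was the negative log of the Schild plot abscissal intercept. Tissues came from at least four animals, tested in triplicate; Student's t-test, p < 0.05.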

For experiment [3], the target named is T3, Histamine H1 receptor (Cavia porcellus, UniProt P31389). As to the kind of experiment: Binding affinity against H1 receptor of guinea pig by the displacement of [3H]mepyramine, bound to membranes of CHO cells. The format is cell membranes. In outline: (§1)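 Displacement of [3H]mepyramine from membranes of CHO cells expressing guinea pig H1 receptors. At least three independent experiments, each performed in triplicate.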

The target in experiment [4] is Histamine H3 receptor (Cavia porcellus) (UniProt Q9JI35). The settings on record: Ileum.
For experiment [5] the target is unchanged. To be noted: Jejunum.
The target in experiment [6] is T2, Histamine H3 receptor. In words: pA2 values against H3 receptor of guinea pig ileum were determined. The class given is tissue-based. The settings on record: read-out: pA2 (converted).
The target of experiment [7] is T1, Histamine H2 receptor. As to the kind of experiment: Binding affinity against human H2 receptor by the displacement of [125I]iodoaminopotentidine bound to membranes of CHO cells. The format is cell membranes. In outline: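 Displacement of [125I]iodoaminopotentidine from membranes of CHO cells expressing human H2 receptors. At least three independent experiments, each performed in triplicate.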

Experiment [8] deals with T3, Histamine H1 receptor. As to the kind of experiment: Binding affinity for H1 receptor of guinea pig by the displacement of [3H]mepyramine, bound to membranes of CHO cells. The class given is cell membranes. In outline:
as §1

The target in experiment [9] is T2, Histamine H3 receptor. As to the kind of experiment: pD2 values against H3 receptor of guinea pig jejunum were determined. The class given is tissue-based. In outline:
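Isolated guinea pig jejunum segments, electrically stimulated so that endogenous acetylcholine release evokes contractile twitches. Cumulative concentrations of the compound were added, and the concentration-dependent inhibition of the evoked twitches gave a concentration–response curve. Tissue from at least four animals was used, each tested in triplicate. Student's t-test, with p < 0.05 taken as significant.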

Bounds are passed on as bounds.

T1 sequence (P25021 whole entry): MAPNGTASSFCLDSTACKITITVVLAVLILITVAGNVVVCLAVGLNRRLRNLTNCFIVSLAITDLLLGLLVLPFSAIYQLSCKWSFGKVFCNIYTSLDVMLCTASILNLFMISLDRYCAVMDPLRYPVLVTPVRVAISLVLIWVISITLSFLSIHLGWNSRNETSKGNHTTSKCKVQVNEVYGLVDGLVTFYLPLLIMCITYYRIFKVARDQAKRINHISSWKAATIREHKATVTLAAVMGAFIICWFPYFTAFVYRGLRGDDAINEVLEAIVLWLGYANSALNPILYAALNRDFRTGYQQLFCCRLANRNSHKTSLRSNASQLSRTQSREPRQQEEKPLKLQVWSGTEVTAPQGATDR
T2 sequence (Q9JI35 whole entry): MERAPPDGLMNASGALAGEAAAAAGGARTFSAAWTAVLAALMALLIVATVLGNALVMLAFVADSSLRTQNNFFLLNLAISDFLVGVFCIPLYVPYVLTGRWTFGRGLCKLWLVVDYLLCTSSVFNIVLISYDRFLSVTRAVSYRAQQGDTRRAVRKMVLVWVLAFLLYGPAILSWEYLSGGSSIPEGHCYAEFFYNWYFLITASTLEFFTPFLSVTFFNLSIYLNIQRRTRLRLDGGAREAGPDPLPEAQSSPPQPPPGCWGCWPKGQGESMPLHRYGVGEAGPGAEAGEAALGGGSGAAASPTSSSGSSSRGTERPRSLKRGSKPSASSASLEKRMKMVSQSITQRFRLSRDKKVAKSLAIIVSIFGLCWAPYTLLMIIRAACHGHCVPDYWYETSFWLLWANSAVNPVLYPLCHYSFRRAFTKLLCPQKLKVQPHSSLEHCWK
T3 sequence (P31389 whole entry): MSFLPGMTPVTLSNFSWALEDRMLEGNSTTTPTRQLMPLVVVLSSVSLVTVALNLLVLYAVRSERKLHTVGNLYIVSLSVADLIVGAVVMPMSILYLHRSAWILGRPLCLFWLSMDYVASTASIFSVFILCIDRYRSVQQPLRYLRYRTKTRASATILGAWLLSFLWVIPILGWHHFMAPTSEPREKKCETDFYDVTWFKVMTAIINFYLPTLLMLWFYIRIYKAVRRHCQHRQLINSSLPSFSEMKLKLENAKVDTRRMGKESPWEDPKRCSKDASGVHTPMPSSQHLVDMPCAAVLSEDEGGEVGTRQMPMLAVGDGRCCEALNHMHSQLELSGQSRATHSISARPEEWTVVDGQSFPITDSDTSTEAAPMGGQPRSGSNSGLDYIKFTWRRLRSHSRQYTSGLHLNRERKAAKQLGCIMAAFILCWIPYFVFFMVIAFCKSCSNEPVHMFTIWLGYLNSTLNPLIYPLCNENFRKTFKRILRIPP
Histamine H3 receptor (Cavia porcellus), sequence (Q9JI35 whole entry): as the sequence (Q9JI35 whole entry) above

The term Ki denotes a measure of affinity in units of concentration, obtained from inhibition or displacement. A low value points to a stronger hold on the target. As for `NCCCCCCCCCCc1c[nH]cn1`, the Ki in experiment [1] is 20 µM; in [3] it was 0.631 µM. Besides, in experiment [2], the Kb is 1 µM.
As to `NCCCc1c[nH]cn1` [HOMOHISTAMINE], the Ki in experiment [1] and in experiment [3] was more than 1000 µM in each case. The Kb in experiment [2] was 1.26 µM.
In experiment [4], `N=C(N)SCCc1c[nH]cn1` yielded a pD2 of 8.1.
For the compound `NCCc1c[nH]cn1`, the pD2 in experiment [5] was 6.2.
In the case of `NCc1c[nH]cn1`, the inhibition constant Ki in [1] and in [3] was more than 1000 µM throughout. In [2], the Kb was more than 1000 µM.
`N=C(N)SCCCc1c[nH]cn1`: the Kb in [6] was 0.01 µM.
As to `NCCCCCCCCc1cnc[nH]1`, the results for the Ki in experiment [1] and in experiment [3] were 31.6 µM and 2.51 µM, respectively. In addition, the Kb in experiment [2] is 1 µM.
In the case of `NCCCCc1c[nH]cn1` [IMBUTAMINE], the Ki was 794 µM in experiment [7] and 398 µM in [8]. Moreover, the Kb in experiment [2] was 0.02 µM.
Compound `C[C@@H](N)Cc1c[nH]cn1` yielded a pD2 in [9] of 7.8.
As to `NCCCCCCc1cnc[nH]1`, the Ki in experiment [1] was 200 µM; in experiment [3], 126 µM. Also, the Kb in experiment [2] was 0.0158 µM.
Take `NCCCCCc1c[nH]cn1` [IMPENTAMINE]: the Ki is 251 µM in experiment [1] and 126 µM in [3]. Besides, the Kb in [2] is 0.00398 µM.

The values are drawn from ChEMBL document CHEMBL1128733 (J Med Chem, 1995).
